SIAE inh = inhibitors of human sialic acid acetylesterase SIAE; Q9HAT2; SIAE FP-Rh probe binding, fluorescence polarization; inhibition, % at 9.66 µM; actives 0.69% (n = 370,000); AID 1053197;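 active = inhibition above a cutoff: mean of compounds within the control limits plus 3 SD of those, cut at about 17% in these data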
DDE Tn7 FP inh = inhibitors of Tn7 peptide binding to human fibrin DD(E). AID 720508. actives 0.13% (n = 370,000). FP displacement of FITC-Tn7 peptide from fibrin DD(E); 0% = median of compound wells per plate. P02675. inhibition, % at 8.3 µM;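 active = inhibition above the mean of compounds falling within the control limits plus 3 SD of them, cut at about 14% in these data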
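Test system – human fibrin DD(E) · Times – 10 min preincubation, 3 h with tracer, room temperature · Detection – fluorescence polarization of the labelled Tn7 tracer · Measure – percent inhibition normalized to high-control wells · Benchmarks – high control wells with 10 µM unlabelled Aha-Tn7 peptide (full inhibition) · Repeats – singlicate testing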
Tn6 DDE FP = inhibitors of Tn6 peptide binding to human fibrin DD(E) | actives 0.21% (n = 370,000) | P02675 | Fibrin DD(E) TRITC-Tn6 fluorescence polarization displacement | inhibition, % at 8.3 µM;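 active = inhibition above a per-campaign cutoff: mean of compounds within control limits plus 3 SD, cut at about 15% in these data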
TCR CD3 inh = blocks the human TCR-CD3 interaction. TAMRA-labeled TCR probe fluorescence, biochemical. inhibition, % at 9.4 µM. actives 0.37% (n = 360,000);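 note: recombinant mutant TCR 2C K166C tagged with TAMRA read by polarization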
HTRA1 inh = inhibitors of human serine peptidase HTRA1 | inhibition, % at 5.96 µM | actives 0.5% (n = 340,000) | recombinant HTRA1, FP-rhodamine activity-based probe, fluorescence polarization | AID 504803; in the data active = inhibition above about 36%
ABHD4 inh = ABHD4 (mouse) inhibition, primary FP screen; Q8VD66; actives 0.54% (n = 370,000); purified mABHD4, FP-Rh probe fluorescence polarization; inhibition, % at 8.92 µM;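 active = inhibition exceeding the mean over every tested compound plus 3 SD, cut at about 30% in these data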
Target sequence (Q8VD66 whole entry, looked up): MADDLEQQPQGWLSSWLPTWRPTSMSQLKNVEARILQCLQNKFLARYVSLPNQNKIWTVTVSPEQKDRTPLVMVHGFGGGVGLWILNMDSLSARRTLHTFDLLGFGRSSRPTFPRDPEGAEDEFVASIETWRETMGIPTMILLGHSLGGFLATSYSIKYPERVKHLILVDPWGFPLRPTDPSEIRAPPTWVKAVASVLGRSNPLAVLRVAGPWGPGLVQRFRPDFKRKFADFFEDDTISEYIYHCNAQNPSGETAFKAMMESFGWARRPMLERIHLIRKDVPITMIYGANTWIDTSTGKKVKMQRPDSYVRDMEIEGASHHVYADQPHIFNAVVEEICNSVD
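Assay system: wild-type mouse ABHD4 protein; compound: single nominal dose of 8.92 µM, 0.89% DMSO final; schedule: 45 min + 60 min at 25 °C; measured by: FP readout, ex 525 nm / em 598 nm; evaluation: % inhibition of FP-Rh probe binding versus controls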
BSA probe FL = interferes with TAMRA-BSA probe, flagging TCR-CD3 hits. inhibition, % at 9.4 µM. actives 10% (n = 1,200). TAMRA-labeled BSA probe fluorescence counterscreen. shares compounds with TCR CD3 inh; in the data active = inhibition above about 23%
TCR-CD3 inh conf = TCR-CD3 interaction inhibition, confirmation. shares compounds with TCR CD3 inh. TAMRA-labeled TCR probe fluorescence binding assay. inhibition, % at 9.4 µM. actives 48% (n = 1,200). AID 652036
Of the large screens only hits and unclear results are named; the others gave an inactive call (follow-up assays come after a bar, where shown). The list is not random: actives were taken first. Their share in the collection is about 1.8%. Cut-off read from the data, not from the text of the source, unless noted: active = inhibition above about 19%; inactive = the rest.

OC1CCC2CN3CCc4c([nH]c5ccccc45)C3CC2C1 (stereo not drawn)	none (no result: HTRA1 inh)
O=[N+]([O-])c1cccc(C=Nc2cccc3ccccc23)c1O	none
Cc1cc(/C=N/n2c(COc3ccccc3C)nc3ccccc3c2=O)c(O)c([N+](=O)[O-])c1	TCR CD3 inh 21 | BSA probe FL inactive | TCR-CD3 inh conf 53
CC(C)c1ccc(NC(=O)C(c2ccccc2)N2CCN(C=O)CC2)cc1 (stereo not drawn)	none
Cc1ncc(CO)c2c1Oc1nc(-c3ccccc3)nc(SCC(=O)Nc3cccc(O)c3)c1C2	TCR CD3 inh 21 | BSA probe FL inactive | TCR-CD3 inh conf inactive
Cn1c(SCC(=O)c2ccc(O)c(O)c2)nnc1-c1ccccc1	none
O=C1C(=Cc2ccco2)CCCC1=Cc1ccco1	none
N#CC1=C(N)C(C#N)(C#N)C(c2ccc[nH]2)C2CCCC=C12 (stereo not drawn)	TCR CD3 inh 21 | BSA probe FL inactive | TCR-CD3 inh conf inactive
COc1ccc(N2CC(C(=O)N3CCCC(C)C3)CC2=O)cc1 (stereo not drawn)	TCR CD3 inh 142 | BSA probe FL inactive | TCR-CD3 inh conf inactive
CCn1nnnc1NCc1ccc(N2CCCC2)cc1	none
COc1ccc(NC(=O)NNC(=O)c2ccc3ccccc3c2O)c(OC)c1	TCR CD3 inh 42 | BSA probe FL inactive | TCR-CD3 inh conf 31
CN(CCOC(=O)CCCc1ccccc1)C1CN(Cc2cn(Cc3ccccc3F)nn2)S(=O)(=O)C1 (stereo not drawn)	none (no result: TCR CD3 inh, HTRA1 inh)
Cc1cc(Br)c2c(c1)=C(c1sc(N3CCCCCC3)nc1O)C(=O)N=2	none
COc1ccc(C(C)=O)c(OC(=O)c2ccc(OC)c(OC)c2)c1	none
CCOC(=O)CC[C@H]1CC[C@]2(CCCN(C(=O)c3ccccc3)C2)O1	none (no result: TCR CD3 inh, HTRA1 inh)
CN(C)S(=O)(=O)c1cccc(NC(=O)COC(=O)c2cc(-c3cccc(Br)c3)nc3ccccc23)c1	TCR CD3 inh 83 | BSA probe FL inactive | TCR-CD3 inh conf 56
Cc1ccccc1S(=O)(=O)N1CCCc2nc(-c3ccccc3)ccc21	none (no result: HTRA1 inh)
CC1CCc2c(C(=O)NCC3CCCO3)csc2C1 (stereo not drawn)	none
COC(=O)[C@]12C[C@H](CC(=O)NCCCN3CCCC3=O)C(=O)N(CCc3ccc(OC)c(OC)c3)C1=C[C@H](C(C)(C)C)O[C@@H]2C	none (no result: TCR CD3 inh, HTRA1 inh)
COc1ccc(C(=O)CSc2nnc(-c3cccs3)o2)cc1OC	none (no result: TCR CD3 inh, HTRA1 inh)
CCCCc1c(-c2ccccc2OC)ncn1C1CCCCC1	TCR CD3 inh 21 (no result: HTRA1 inh) | BSA probe FL inactive | TCR-CD3 inh conf inactive
CCCCC(=O)N(Cc1ccccc1)c1ccccc1C(=O)Nc1cc(OC)ccc1OC	none (no result: TCR CD3 inh, HTRA1 inh)
CC(=O)N1CCN(c2ccc(N3CCN(C(C)=O)[C@@H](C)C3)c(C)c2)[C@@H](C)C1	none (no result: HTRA1 inh)
Cc1c(O)cc2c(c1O)C(=O)CC(c1ccc(O)cc1)O2 (stereo not drawn)	TCR CD3 inh 34 | BSA probe FL inactive | TCR-CD3 inh conf 22
O=C(NCc1cccs1)c1ccccc1	none
NS(=O)(=O)c1ccc(N=Nc2c[nH]c(=O)c(O)c2)cc1	TCR CD3 inh 26 | BSA probe FL inactive | TCR-CD3 inh conf 36
Cc1ccc(-n2c(O)c(C=Nc3ccccc3-c3n[nH]c(=S)[nH]c3=O)c3ccccc3c2=O)cc1C	TCR CD3 inh 23 | BSA probe FL inactive | TCR-CD3 inh conf inactive
CC(=O)C1=CCN(C)CC1	none (no result: HTRA1 inh)
CC1OC(OCC2OC(Oc3c(-c4ccc(O)cc4)oc4cc(O)cc(O)c4c3=O)C(O)C(O)C2O)C(O)C(O)C1O (stereo not drawn)	TCR CD3 inh 21 | BSA probe FL inactive | TCR-CD3 inh conf inactive
Cc1[nH]c2ccccc2c1CC(=O)Nc1ccc(Nc2cccnc2)c(-c2ccc(Oc3ccccc3)cc2)c1	none (no result: HTRA1 inh)
COCCN1Cc2cc(C(=O)OC)c3c(c2C1=O)c1cc(OC)ccc1n3S(C)(=O)=O	none (no result: HTRA1 inh)
CN(C)S(=O)(=O)c1cccc(NC(=S)NNC(=O)c2cc3ccccc3cc2O)c1	TCR CD3 inh 23 | BSA probe FL inactive | TCR-CD3 inh conf inactive
CC1=NN(Cc2ccccc2)C(=O)C1C(c1ccncc1)C(C#N)C#N (stereo not drawn)	none
NC(=O)c1ccc(-n2nnnc2SCC(=O)c2ccc(O)c(O)c2)cc1	TCR CD3 inh 28 | BSA probe FL inactive | TCR-CD3 inh conf 39
Cc1nc(S/C(=C/c2ccc(OCc3ccc(C(=O)O)cc3)cc2)C(=O)O)n[nH]1	TCR CD3 inh 22 | BSA probe FL inactive | TCR-CD3 inh conf 32
Cc1cc(C(=O)O)c2ccccc2n1	none
O=C(O)Cn1c(CC(=O)N2CCCC2)nc2ccccc21	none
CC(=O)Nc1cc(-c2ccc(N3CCN(C)CC3)cc2)cn2c(-c3cccc(C(C)=O)c3)cnc12	none (no result: HTRA1 inh)
Cc1c(C(=O)OCC(=O)Nc2cccc(S(N)(=O)=O)c2)oc2c1ccc1ccccc12	TCR CD3 inh 25 | BSA probe FL inactive | TCR-CD3 inh conf inactive
CCN(CC)S(=O)(=O)c1ccc(NC(=O)COC(=O)c2ccc(NC(=O)CC#N)cc2)cc1	TCR CD3 inh 20 | BSA probe FL inactive | TCR-CD3 inh conf inactive
CC(=O)c1c(C)[nH]c(C(=O)OCc2nnc(-c3ccc([N+](=O)[O-])cc3)o2)c1C	TCR CD3 inh 26 | BSA probe FL inactive | TCR-CD3 inh conf inactive
COC(=O)C1=C(C)N(Cc2ccccc2C(F)(F)F)C(=NCc2ccccc2)NC1c1ccc(Cl)cc1 (stereo not drawn)	none (no result: HTRA1 inh)
N[C@@H](Cc1ccc(O)c(O)c1)C(=O)O	TCR CD3 inh 75 | BSA probe FL inactive | TCR-CD3 inh conf 32
CC(C)c1ccc(NC(=O)C(c2ccccc2)N2CCOCC2)cc1 (stereo not drawn)	TCR CD3 inh 24 | BSA probe FL inactive | TCR-CD3 inh conf inactive
COC(=O)c1cccc(Cn2ccc3ccc(-c4ccc5ccn(C(=O)c6ccccc6OC)c5c4)cc32)c1	none (no result: TCR CD3 inh, HTRA1 inh)
Brc1cccc(C=Nc2cccc3ncccc23)c1	none
O=C1N2Cc3ccccc3C2CS(=O)(=O)N1C1CCCC1 (stereo not drawn)	none (no result: TCR CD3 inh, HTRA1 inh)
COc1ccc(C(=O)N/N=C\c2ccc(OC)c(COc3ccccc3Br)c2)c(OC)c1	TCR CD3 inh 26 | BSA probe FL inactive | TCR-CD3 inh conf 32
O=C(CCN1C(=O)/C(=C/c2ccc(F)cc2)SC1=S)NCCCn1ccnc1	none
